Bioassay records: PubChem BioAssay, several laboratories
The list is not random: actives were taken first. Their share in the collection is about 1.6%.
Pf gametocyte – late stage P. falciparum gametocyte viability inhibitors, primary screen, ATP luminescence, HTS. inhibition, % at 10.9 µM. P. falciparum stage V gametocytes, 24 h. 150,000 tested, 0.065% active;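 active = inhibition above the mean plus 3 SD of compounds within the control limits, set per campaign, cut at about 38% in these data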
Wee1 stabilizer – Wee1 degradation inhibitors, primary screen, cell-based, HeLa, Wee1K328M-luciferase, luminescence; Wee1-like protein kinase (Homo sapiens), P30291; reporter increase, % at 5 µM; HeLa Luc-Wee1K328M stability; 100% = proteasome inhibitor MG132 effect; 220,000 tested, 1.2% active;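 active = activation above the mean of all tested compounds plus 3 SD, set per screening run, cut at about 8.8% in these data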;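 note: cells exposed to compound for 20 h before luminescence read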
MDM2 E3 inh – MDM2-luciferase reporter signal enhancers, primary screen, MDM2 E3 ligase inhibitor project, cell-based, luminescence, 1536-well; 210,000 tested, 0.11% active; AID 1230, 2008; signal enhancement, % at 5 µM; cell-based MDM2 ubiquitination luciferase reporter, 2 h; 0 = plate control, 100 = twice control, blank-subtracted;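 active = signal enhancement of 30% or more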;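 note: luminescence tracks abundance of the self-degrading MDM2-luciferase fusion protein; higher signal means inhibition of MDM2 E3 ligase activity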
Target sequence (Q00987 whole entry, looked up, the tested form may be a part): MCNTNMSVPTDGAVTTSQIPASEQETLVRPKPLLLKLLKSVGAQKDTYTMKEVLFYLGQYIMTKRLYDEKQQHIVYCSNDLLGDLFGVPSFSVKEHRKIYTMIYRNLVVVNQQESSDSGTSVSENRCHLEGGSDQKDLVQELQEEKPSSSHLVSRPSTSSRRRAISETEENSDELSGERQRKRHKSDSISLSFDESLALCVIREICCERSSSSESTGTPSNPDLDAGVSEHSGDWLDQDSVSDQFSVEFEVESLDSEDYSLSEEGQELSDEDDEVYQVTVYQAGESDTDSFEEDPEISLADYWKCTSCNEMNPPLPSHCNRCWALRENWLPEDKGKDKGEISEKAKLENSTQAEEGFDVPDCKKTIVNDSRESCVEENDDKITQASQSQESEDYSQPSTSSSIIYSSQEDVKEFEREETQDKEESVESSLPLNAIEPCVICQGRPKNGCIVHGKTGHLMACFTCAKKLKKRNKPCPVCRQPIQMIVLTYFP
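Material: stable MDM2–luciferase fusion reporter cells / Quantity: 2000 cells/well / Dosing: single 5 µM compound dose, 0.2% final DMSO / Buffer or medium: DMEM / Schedule: 4 h cell settling then 2 h compound exposure, 37 °C / Detection: luminescence with SteadyLite reagent, 15 min at room temperature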
TNF death inh – inhibitors of TNF-alpha triggered necroptosis, primary screen, cell-based, Jurkat FADD-/-, single concentration; activation (protection from cell death), % at 10 µM; AID 463075, 2010; 220,000 tested, 0.068% active; Jurkat FADD-/- TNF necroptosis rescue, ATP luminescence, 24 h; 0 = TNF only, 100 = no-TNF cells;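 active = activation, meaning protection from cell death, of at least 50% relative to plate controls; inactive = activation below 50%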;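 note: necroptosis triggered by 40 ng/mL TNF-alpha added together with compound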
L929 necroptosis – inhibitors of zVAD-triggered necroptosis, primary screen, L929 cells; L929 zVAD necroptosis rescue, ATP luminescence, 24 h; with zVAD 60 µM; viability rescue, % at 10 µM; 220,000 tested, 0.38% active; AID 1377, 2008;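 active = activation, scaled between plate controls, above about 75%, limit read from the data; inactive = activation under that limit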
Of the large screens only hits and unclear results are named; the others gave an inactive call.

COc1ccc(NC(=O)C2CC(=O)N/C(=N/N=C/c3ccco3)S2)cc1 (centres undefined)	Wee1 stabilizer 9.4
COc1ccc(N(CC(=O)Nc2c(C)n(C)n(-c3ccccc3)c2=O)S(=O)(=O)c2ccc(C)cc2)cc1	none
Cc1ccc(NCC(=O)c2ccc([N+](=O)[O-])cc2)cc1	Wee1 stabilizer 9.4 (no result: Pf gametocyte)
O=C1C2C3C=CC(C2C(=O)N1c1ccccc1O)C1C2C(=O)N(c4ccccc4O)C(=O)C2C31 (centres undefined)	Wee1 stabilizer 8.8
Cc1cc(OCCCC(=O)NC2=NCCS2)ccc1Cl	none
Cc1cnc(NC(=O)C2COc3ccccc3O2)s1 (centres undefined)	TNF death inh 75.9 (no result: Pf gametocyte)
CCn1cc(/C=C/C(=O)Nc2ccn(Cc3c(F)c(F)cc(F)c3F)n2)cn1	TNF death inh 78.3 (no result: Pf gametocyte)
CCOc1ccc2c(c1)S/C(=C\c1cccs1)C(=O)N2	Wee1 stabilizer 9.0 (no result: MDM2 E3 inh)
CCN(CC)c1ccc(NC(=O)CCCCCN2C(=O)c3ccccc3C2=O)cc1	Wee1 stabilizer 11.4 (no result: Pf gametocyte)
CN(C)c1cc(C(F)(F)F)nc(-c2ccccn2)n1	MDM2 E3 inh 31
COc1ccc(NC(=O)Nc2sc(=S)n(C)c2C)cc1	Wee1 stabilizer 12.5
Cc1ccc(S(=O)(=O)N(Cc2cc3cccc(C)c3[nH]c2=O)c2ccccc2)cc1	Wee1 stabilizer 9.1 (no result: MDM2 E3 inh)
COc1ccc(CNC(=S)N/N=C(\C)c2ccc(OC)cc2)cc1	none
CCNS(=O)(=O)c1ccc(Br)c(OC)c1	none (no result: Pf gametocyte)
O=C(CSc1ccc(Cl)cc1)N1N=CCC1c1ccccc1 (centres undefined)	TNF death inh 99.5
CCN1CCN(Cc2nc3c(c(=O)n(C)c(=O)n3C)n2C(C)C(C)=O)CC1 (centres undefined)	MDM2 E3 inh 30.5 (no result: Pf gametocyte)
Cc1ccc(C(=O)NC(C#N)=C(Cl)Cl)cc1	TNF death inh 73.8
c1ccc(CSC2=NNC(c3ccccn3)S2)cc1 (centres undefined)	MDM2 E3 inh 36.7
COc1ccc2c(c1)OC1(C)CC2C(C(=O)c2ccccc2OC)C(=O)N1 (centres undefined)	none (no result: Pf gametocyte, MDM2 E3 inh, L929 necroptosis)
CC(C)CNC(CC(=O)O)c1ccccc1 (centres undefined)	Wee1 stabilizer 9.6
COC(=O)c1ccc(CSc2nc3sc(C)c(C)c3c(=O)[nH]2)cc1	none (no result: MDM2 E3 inh)
CCOC(=O)c1ccccc1NC(=O)CN1CCC(n2nnc3cc(F)ccc32)CC1	none (no result: Wee1 stabilizer, MDM2 E3 inh, TNF death inh, L929 necroptosis)
O=C1Nc2ccccc2C12OCCCO2	none
CC1CCN(C(=O)Cn2c(SCC(=O)Nc3nccs3)nc3ccccc32)CC1	none
CC(C)c1ccc(Nc2nc(NCc3ccco3)nc(N3CCOCC3)n2)cc1	L929 necroptosis 86.5
OC(C#CCN1CCCC1)(c1ccccc1)c1cccnc1 (centres undefined)	Wee1 stabilizer 10.1 (no result: MDM2 E3 inh)
CC(=O)Nc1ccc(NC(=O)CCCCCN2C(=O)c3ccccc3C2=O)cc1	none
COc1cc(OC)cc(C(=O)NCCOC23CC4CC(CC(C4)C2)C3)c1	Wee1 stabilizer 9.4
O=c1oc(-c2cccc([N+](=O)[O-])c2)nc2ccccc12	none (no result: Wee1 stabilizer, MDM2 E3 inh, TNF death inh, L929 necroptosis)
COc1ccc(NC(=O)C2CCN(c3nc(C)cc(C)n3)CC2)cc1	none (no result: MDM2 E3 inh)
C/C(=N\Nc1ccc(S(=O)(=O)Nc2ccccc2)cc1[N+](=O)[O-])c1ccc(N2CCOCC2)cc1	none
Oc1ccc(N=Nc2n[nH]c(-c3ccc(Br)cc3)n2)cc1	none
O=C(O)CSc1nnc(COc2ccccc2)n1-c1ccccc1	none (no result: Wee1 stabilizer, MDM2 E3 inh, TNF death inh, L929 necroptosis)
Cc1ccc(NC(=O)c2sc3nc(CCl)[nH]c(=O)c3c2C)c(C)c1	Wee1 stabilizer 16.2
N#Cc1nc(-c2ccc(F)cc2)oc1NCc1ccccc1	none (no result: Pf gametocyte)
Nc1nc(CN2CCCCCC2)nc(Nc2ccccc2)n1	none
Cc1ccccc1Nc1scc(-c2ccc(Cl)cc2)[n+]1-c1ccccc1C	none
O=C(O)c1ccc(S(=O)(=O)c2ccc3c(c2)C(=O)N(CC2CCCO2)C3=O)cc1 (centres undefined)	none (no result: Pf gametocyte)
N#Cc1ccccc1NC(=O)CSC1=Nc2ccccc2C2CC=NN12 (centres undefined)	Wee1 stabilizer 9.4
Cc1nc2sc(C(c3cccs3)N3CCN(c4cccc(Cl)c4)CC3)c(O)n2n1 (centres undefined)	Wee1 stabilizer 11.3 (no result: Pf gametocyte)
COc1ccc(C(=NNc2ccccc2C(=O)O)c2ccc(OC)cc2)cc1	Pf gametocyte 52.7 (no result: MDM2 E3 inh)
Cc1ccc(NC(=O)COC(=O)Cc2csc(-c3ccc(Cl)cc3)n2)cc1C	Wee1 stabilizer 14.5
CCOC(=O)C1(Cc2ccc(OC)cc2)CCN(C(=O)CCn2cccn2)CC1	none
CNS(=O)(=O)c1cccc(C(=O)OCC(=O)Nc2ccc(Cl)cc2F)c1	Wee1 stabilizer 9.8
CC1=NN(c2ccccc2)C(=O)/C1=C\c1c(C)[nH]n(-c2ccccc2)c1=O	Wee1 stabilizer 15.8
C/C(=N\NC(=O)CNC(=O)C(c1ccccc1)c1ccccc1)c1ccccc1	none
COc1ccc(S(=O)CC(=O)Nc2ccccc2Cl)cc1 (centres undefined)	Wee1 stabilizer 9.7
CNC(=S)N=Nc1c(O)[nH]c2ccccc12	none
COc1ccc(-c2nsc(SCC(=O)Nc3ccc4c(c3)OCO4)n2)cc1	MDM2 E3 inh 31.9
S=C(c1ccc(-c2ccc(Br)cc2)o1)N1CCOCC1	Wee1 stabilizer 10.1
COc1cccc(CN(C)CC(=O)Nc2cc3oc4ccccc4c3cc2OC)c1	Wee1 stabilizer 9.9 (no result: MDM2 E3 inh)
CC(C)(C)C1CCC2(CC1)NC(=S)N(c1ccccc1)N2 (centres undefined)	none (no result: Pf gametocyte)
CC1(C)C(c2ccccc2)=NC(c2ccccc2)N1O (centres undefined)	none
CC1CCN(C(=O)CN2C(=O)c3ccccc3S2(=O)=O)CC1	Wee1 stabilizer 9.3 (no result: Pf gametocyte)
COc1ccccc1NC(C#N)c1ccccc1OCc1ccccc1 (centres undefined)	Wee1 stabilizer 10.8
C=CCc1cc(C=O)cc(OC)c1OCc1ccc(C(=O)O)cc1	none
COc1ccc(OCCn2nnc(-c3ccc(Cl)cc3)n2)cc1	Wee1 stabilizer 15.9 (no result: Pf gametocyte)
N#CCCCSc1nnc(Cc2ccc3c(c2)OCO3)o1	none (no result: MDM2 E3 inh)
CCOC(=O)C1C(c2ccc(OC)cc2)N(C)OC1(O)C(F)(F)F (centres undefined)	none
COC1(NC(=O)c2ccccc2)C(C)=CC(=O)C=C1C	none
O=[N+]([O-])c1cc(S(=O)(=O)Nc2ccccc2)ccc1-n1nnc2ccccc21	none
COc1cc(/C=C(\C#N)c2nnc(N3CCOCC3)n2-c2ccccc2)ccc1O	none
CC(C)C(=O)Nc1nnc(Cc2c[nH]c3ccccc23)s1	none
O=C(N/N=C/c1ccc(O)c(O)c1O)/C(=C/c1ccc([N+](=O)[O-])cc1)NC(=O)c1ccccc1	Pf gametocyte 40.3
